From ChEMBL document CHEMBL1146375, “Synthetic studies on novel benzimidazolopeptides with antimicrobial, cytotoxic and anthelmintic potential” (2007)
Converted amounts (≈) assume the structure as drawn.

system: Bacillus subtilis; assay: Antibacterial activity against Bacillus subtilis NCIM 2063 after 18 hrs by disc diffusion method; type: functional; details: not given
How it was run: (§1)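 Modified Kirby-Bauer disc diffusion. Plates inoculated with spore suspension (about 6 × 10⁴ spores mL^-1). Sterile 6 mm paper discs carried test samples at 10 mg mL^-1; ciprofloxacin disc as reference, DMF disc as negative control. Plates held 18 h at 37 °C. Inhibition zone diameters (mm) averaged over triplicate sets.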

Structure (SMILES) | inhibition zone (IZ)
O=C(O)[C@@H]1CCCN1C(=O)[C@@H]1CCCN1C(=O)[C@@H]1CCCN1C(=O)c1cc(-c2nc3ccc([N+](=O)[O-])cc3[nH]2)ccc1O | 14 mm

system: Staphylococcus aureus; assay: Antibacterial activity against Staphylococcus aureus NCIM 2079 after 18 hrs by disc diffusion method; type: functional; details: not given; how it was run: as §1

Structure (SMILES) | inhibition zone (IZ)
O=C(O)[C@@H]1CCCN1C(=O)[C@@H]1CCCN1C(=O)[C@@H]1CCCN1C(=O)c1cc(-c2nc3ccc([N+](=O)[O-])cc3[nH]2)ccc1O | 11 mm

system: Pseudomonas aeruginosa; assay: Antibacterial activity against Pseudomonas aeruginosa NCIM 2034 after 18 hrs by disc diffusion method; type: functional; details: not given; how it was run: as §1

Structure (SMILES) | inhibition zone (IZ)
O=C(O)[C@@H]1CCCN1C(=O)[C@@H]1CCCN1C(=O)[C@@H]1CCCN1C(=O)c1cc(-c2nc3ccc([N+](=O)[O-])cc3[nH]2)ccc1O | 28 mm

system: Escherichia coli; assay: Antibacterial activity against Escherichia coli NCIM 2065 after 18 hrs by disc diffusion method; type: functional; details: not given; how it was run: as §1

Structure (SMILES) | inhibition zone (IZ)
O=C(O)[C@@H]1CCCN1C(=O)[C@@H]1CCCN1C(=O)[C@@H]1CCCN1C(=O)c1cc(-c2nc3ccc([N+](=O)[O-])cc3[nH]2)ccc1O | 17 mm

system: Candida albicans; assay: Antifungal activity against Candida albicans MUCC 29 after 48 hrs by disc diffusion method; type: functional; details: not given
How it was run: (§2)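 Agar well diffusion on plates inoculated with spore suspension in normal saline from cultures on Sabouraud's broth. Wells punched and loaded with test samples or griseofulvin at 10 mg mL^-1, with DMSO as negative control. Incubated 48 h at 37 °C.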

Structure (SMILES) | inhibition zone (IZ)
O=C(O)[C@@H]1CCCN1C(=O)[C@@H]1CCCN1C(=O)[C@@H]1CCCN1C(=O)c1cc(-c2nc3ccc([N+](=O)[O-])cc3[nH]2)ccc1O | 24 mm

system: Microsporum audouinii; assay: Antifungal activity against Microsporum audouinii MUCC 545 after 48 hrs by disc diffusion method; type: functional; details: not given; how it was run: as §2

Structure (SMILES) | inhibition zone (IZ)
O=C(O)[C@@H]1CCCN1C(=O)[C@@H]1CCCN1C(=O)[C@@H]1CCCN1C(=O)c1cc(-c2nc3ccc([N+](=O)[O-])cc3[nH]2)ccc1O | 13 mm

system: Trichophyton benhamiae; assay: Antifungal activity against Trichophyton mentagrophytes MUCC 665 after 48 hrs by disc diffusion method; type: functional, Arthroderma benhamiae; details: not given; how it was run: as §2

Structure (SMILES) | inhibition zone (IZ)
O=C(O)[C@@H]1CCCN1C(=O)[C@@H]1CCCN1C(=O)[C@@H]1CCCN1C(=O)c1cc(-c2nc3ccc([N+](=O)[O-])cc3[nH]2)ccc1O | 17 mm

system: Aspergillus niger; assay: Antifungal activity against Aspergillus niger MUCC 177 after 48 hrs by disc diffusion method; type: functional; details: not given; how it was run: as §2

Structure (SMILES) | inhibition zone (IZ)
O=C(O)[C@@H]1CCCN1C(=O)[C@@H]1CCCN1C(=O)[C@@H]1CCCN1C(=O)c1cc(-c2nc3ccc([N+](=O)[O-])cc3[nH]2)ccc1O | 17 mm

system: Bacillus subtilis; assay: Antibacterial activity against Bacillus subtilis NCIM 2063 after 18 hrs by tube dilution method; type: functional; details: NCIM 2063, 18 h
How it was run: (§3)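 Tube dilution MIC. Stock diluted in sterile broth to seven concentrations from 200 to 3.1 […]. Each tube inoculated with one loopful of test bacterium and incubated 18 h at 37 °C. MIC read from presence or absence of growth.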

Structure (SMILES) | MIC
O=C(O)[C@@H]1CCCN1C(=O)[C@@H]1CCCN1C(=O)[C@@H]1CCCN1C(=O)c1cc(-c2nc3ccc([N+](=O)[O-])cc3[nH]2)ccc1O | 6 µg/mL (≈ 10.2 µM)

system: Staphylococcus aureus; assay: Antibacterial activity against Staphylococcus aureus NCIM 2079 after 18 hrs by tube dilution method; type: functional; details: NCIM 2079, 18 h; how it was run: as §3

Structure (SMILES) | MIC
O=C(O)[C@@H]1CCCN1C(=O)[C@@H]1CCCN1C(=O)[C@@H]1CCCN1C(=O)c1cc(-c2nc3ccc([N+](=O)[O-])cc3[nH]2)ccc1O | 12.5 µg/mL (≈ 21.2 µM)

system: Pseudomonas aeruginosa; assay: Antibacterial activity against Pseudomonas aeruginosa NCIM 2034 after 18 hrs by tube dilution method; type: functional; details: NCIM 2034, 18 h; how it was run: as §3

Structure (SMILES) | MIC
O=C(O)[C@@H]1CCCN1C(=O)[C@@H]1CCCN1C(=O)[C@@H]1CCCN1C(=O)c1cc(-c2nc3ccc([N+](=O)[O-])cc3[nH]2)ccc1O | 6 µg/mL (≈ 10.2 µM)

system: Escherichia coli; assay: Antibacterial activity against Escherichia coli NCIM 2065 after 18 hrs by tube dilution method; type: functional; details: NCIM 2065, 18 h

Structure (SMILES) | MIC
O=C(O)[C@@H]1CCCN1C(=O)[C@@H]1CCCN1C(=O)[C@@H]1CCCN1C(=O)c1cc(-c2nc3ccc([N+](=O)[O-])cc3[nH]2)ccc1O | 25 µg/mL (≈ 42.3 µM)

system: Candida albicans; assay: Antifungal activity against Candida albicans MUCC 29 after 48 hrs by tube dilution method; type: functional; details: not given
How it was run: (§4)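 Tube dilution MIC as for bacteria (seven concentrations, 200–3.1 […]), with DMSO in place of DMF. Tubes inoculated with fungal culture and incubated 48 h at 37 °C. MIC read from presence or absence of growth.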

Structure (SMILES) | MIC
O=C(O)[C@@H]1CCCN1C(=O)[C@@H]1CCCN1C(=O)[C@@H]1CCCN1C(=O)c1cc(-c2nc3ccc([N+](=O)[O-])cc3[nH]2)ccc1O | 6 µg/mL (≈ 10.2 µM)

system: Microsporum audouinii; assay: Antifungal activity against Microsporum audouinii MUCC 545 after 48 hrs by tube dilution method; type: functional; details: not given; how it was run: as §4

Structure (SMILES) | MIC
O=C(O)[C@@H]1CCCN1C(=O)[C@@H]1CCCN1C(=O)[C@@H]1CCCN1C(=O)c1cc(-c2nc3ccc([N+](=O)[O-])cc3[nH]2)ccc1O | 6 µg/mL (≈ 10.2 µM)

system: Trichophyton benhamiae; assay: Antifungal activity against Trichophyton mentagrophytes MUCC 665 after 48 hrs by tube dilution method; type: functional, Arthroderma benhamiae; details: not given; how it was run: as §4

Structure (SMILES) | MIC
O=C(O)[C@@H]1CCCN1C(=O)[C@@H]1CCCN1C(=O)[C@@H]1CCCN1C(=O)c1cc(-c2nc3ccc([N+](=O)[O-])cc3[nH]2)ccc1O | 12.5 µg/mL (≈ 21.2 µM)

system: Eudrilus; assay: Anthelmintic activity against Eudrilus sp. assessed as mean paralyzing time; type: functional; details: not given
How it was run: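 Earthworms exposed to test suspensions at 2 mg mL^-1 (0.2% w/v), made by triturating compound with Tween 80 (0.5%) and distilled water, then mechanically stirred 30 min. Mebendazole suspension prepared alike as reference. Paralysis and death times recorded; death confirmed by no movement in 50 °C water. Means from triplicate sets.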

Structure (SMILES) | Time
O=C(O)[C@@H]1CCCN1C(=O)[C@@H]1CCCN1C(=O)[C@@H]1CCCN1C(=O)c1cc(-c2nc3ccc([N+](=O)[O-])cc3[nH]2)ccc1O | 26.54 min
